What was measured:
Assay type in all cases: functional, cell-based
Bel-7402 = experiment: Cytotoxicity against human BEL-7402 cells after 4 days by MTT assay; conditions: Bel-7402, 96 h
Method in brief: (§1)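 Panel of nine human cancer lines tested in parallel: BXPC-3 (pancreatic), NCI-446 (lung), MCF-7 (breast), HEPG-2 (liver), A549 (lung), A2780 (ovarian), Bel7402 (liver), HT-29 (colon), and KB (epidermoid carcinoma of nasopharynx). Cells were exposed for 4 days of incubation, viability was read by MTT, and values were expressed as the doses required for the response.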

MCF7 = experiment: Cytotoxicity against human MCF7 cells after 4 days by MTT assay; conditions: MCF7, 96 h; method in brief: as §1
A549 = experiment: Cytotoxicity against human A549 cells after 4 days by MTT assay; conditions: A549, 96 h; method in brief: as §1
HT-29 = experiment: Cytotoxicity against human HT29 cells after 4 days by MTT assay; conditions: HT-29, 96 h; method in brief: as §1
HepG2 = experiment: Cytotoxicity against human HepG2 cells after 4 days by MTT assay; conditions: HepG2, 96 h; method in brief: as §1
A2780 = experiment: Cytotoxicity against human A2780 cells after 4 days by MTT assay; conditions: A2780, 96 h; method in brief: as §1
BXPC-3 = experiment: Cytotoxicity against human BXPC3 cells after 4 days by MTT assay; conditions: BXPC-3, 96 h; method in brief: as §1
KB = experiment: Cytotoxicity against human KB cells after 4 days by MTT assay; conditions: 96 h; method in brief: as §1
[1] = Cytotoxicity against human NCI446 cells after 4 days by MTT assay; conditions: NCI446, 96 h; method in brief: as §1

Row | SMILES | IC50 (Bel-7402) [nM] | IC50 (MCF7) [nM] | IC50 (A549) [nM] | IC50 (HT-29) [nM] | IC50 (HepG2) [nM] | IC50 (A2780) [nM] | IC50 (BXPC-3) [nM] | IC50 (KB) [nM] | IC50 [1] [nM]
1 | CC[C@@]1(O)C(=O)OCc2c1cc1n(c2=O)Cc2cc3c4c(ccc3nc2-1)OCN(c1ccc(F)cc1F)C4 | 4700 | 4480 | 390 | 620 | 550 | 2070 | 1570 | 660 | 
2 | CC[C@@]1(O)C(=O)OCc2c1cc1n(c2=O)Cc2cc3c4c(ccc3nc2-1)OCN(c1ccccc1OC)C4 | 2230 | 1400 | 720 | 310 | 130 | 2990 | 3340 | 290 | 
3 | CC[C@@]1(O)C(=O)OCc2c1cc1n(c2=O)Cc2cc3c4c(ccc3nc2-1)OCN(c1ccc(C)cc1)C4 | 3860 | 1640 | 570 | 530 |  | 2160 | 2050 | 340 | 9390
4 | CC[C@@]1(O)C(=O)OCc2c1cc1n(c2=O)Cc2cc3c4c(ccc3nc2-1)OCN(Cc1ccccc1)C4 | 1580 | 1600 | 80 | 100 | 110 | 910 | 210 | 40 | 6230
5 | CC[C@@]1(O)C(=O)OCc2c1cc1n(c2=O)Cc2cc3c4c(ccc3nc2-1)OCN(c1cccc(C)c1)C4 | 5430 |  | 420 | 340 | 930 | 850 | 580 | 40 | 7030
6 | CC[C@@]1(O)C(=O)OCc2c1cc1n(c2=O)Cc2cc3c4c(ccc3nc2-1)OCN(Cc1ccc(F)cc1)C4 | 5220 | 650 | 120 | 1190 | 140 | 11600 | 1730 | 60 | 43200
7 | CCCN1COc2ccc3nc4c(cc3c2C1)Cn1c-4cc2c(c1=O)COC(=O)[C@]2(O)CC | 1430 |  | 110 | 180 | 10 | 90 | 150 | 670 | 3900
8 | CC[C@@]1(O)C(=O)OCc2c1cc1n(c2=O)Cc2cc3c4c(ccc3nc2-1)OCN(c1ccc(F)c(F)c1F)C4 | 13100 | 2590 | 280 | 620 |  | 1070 | 120 | 280 | 
9 | CC[C@@]1(O)C(=O)OCc2c1cc1n(c2=O)Cc2cc3c(CN(C)C)c(O)ccc3nc2-1 [TOPOTECAN] | 3130 | 1200 | 220 | 880 |  | 3350 | 620 | 220 | 10100
10 | CCCCN1COc2ccc3nc4c(cc3c2C1)Cn1c-4cc2c(c1=O)COC(=O)[C@]2(O)CC | 4010 | 550 | 200 | 130 | 350 | 3190 | 970 | 90 | 10100
11 | CC[C@@]1(O)C(=O)OCc2c1cc1n(c2=O)Cc2cc3c4c(ccc3nc2-1)OCN(C)C4 | 1670 | 4520 | 410 | 690 | 640 | 530 | 480 | 670 | 37300
12 | CC[C@@]1(O)C(=O)OCc2c1cc1n(c2=O)Cc2cc3ccccc3nc2-1 [CAMPTOTHECIN] | 170 | 200 | 10 | 90 | 130 | 200 | 240 | 3 | 3280
13 | CC[C@@]1(O)C(=O)OCc2c1cc1n(c2=O)Cc2cc3c4c(ccc3nc2-1)OCN(Cc1ccc(OC)cc1)C4 | 9580 |  | 30 | 1680 | 1470 | 17600 | 1240 | 80 | 56800
14 | CCN1COc2ccc3nc4c(cc3c2C1)Cn1c-4cc2c(c1=O)COC(=O)[C@]2(O)CC | 810 | 210 | 160 | 140 | 50 | 120 | 190 | 120 | 230
15 | CC[C@@]1(O)C(=O)OCc2c1cc1n(c2=O)Cc2cc3c4c(ccc3nc2-1)OCN(c1ccccc1C)C4 | 6000 |  | 1210 | 220 | 180 | 4260 | 530 | 60 | 1140
16 | CC[C@@]1(O)C(=O)OCc2c1cc1n(c2=O)Cc2cc3c4c(ccc3nc2-1)OCN(c1ccc(F)c(Cl)c1)C4 | 3060 | 9510 | 560 | 1130 | 180 | 3100 | 920 | 620 | 
17 | CC[C@@]1(O)C(=O)OCc2c1cc1n(c2=O)Cc2cc3c4c(ccc3nc2-1)OCN(c1ccccc1Cl)C4 | 15200 | 2000 | 450 | 1050 |  | 4100 | 890 | 330 | 19200
18 | CC[C@@]1(O)C(=O)OCc2c1cc1n(c2=O)Cc2cc3c4c(ccc3nc2-1)OCN(c1ccccc1)C4 | 7130 | 2750 | 770 | 480 | 30 | 3430 | 190 | 670 | 
19 | CC[C@@]1(O)C(=O)OCc2c1cc1n(c2=O)Cc2cc3c4c(ccc3nc2-1)OCN(c1ccc(OC)cc1)C4 | 4990 |  | 270 | 310 | 120 | 1120 | 420 | 230 | 14400
20 | CC[C@@]1(O)C(=O)OCc2c1cc1n(c2=O)Cc2cc3c4c(ccc3nc2-1)OCN(c1ccc(Cl)cc1)C4 | 16300 | 5000 | 310 | 210 | 170 | 820 | 510 | 230 | 
